According to ChEMBL document CHEMBL1687720 (Antimicrob Agents Chemother, 2009):
The source made the active and inactive calls. No cut-off for these calls is given here.

Tests used:
[1] = test system: Plasmodium falciparum; assay: Downregulation of glutathione reductase mRNA level in Plasmodium falciparum 3D7 trophozoites at 126 nM after 18 hrs by RT-qPCR analysis relative to untreated control; assay type: functional
Method in brief: (§1)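 P. falciparum 3D7 trophozoites are exposed to 126 nM compound for 12, 15 or 18 h, then harvested by saponin lysis at 37°C. RNA is extracted and reverse-transcribed, and transcripts are quantified by real-time PCR in quadruplicate. Analysis uses ΔΔCT with 18S rRNA as reference (LDH also checked), expressed as % of untreated control.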

[2] = target: Thioredoxin reductase (Homo sapiens, UniProt Q16881+Q9NNW7+Q86VQ6); assay: Inhibition of thioredoxin reductase in human A549 cells assessed as enzyme activity at 5 µM after 24 hrs by DTNB assay relative to untreated control; set-up: scale not given: the % may be the effect or the level left
[3] = test system: Plasmodium falciparum; assay: Upregulation of glutathione synthetase mRNA level in Plasmodium falciparum 3D7 trophozoites at 126 nM after 18 hrs by RT-qPCR analysis relative to untreated control; assay type: functional
Method in brief: (§2)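 Synchronized 3D7 trophozoites in RPMI/Albumax culture at 37°C under 3% O2, 3% CO2 were exposed 12, 15 or 18 h, then harvested by 0.02% saponin lysis. RNA was reverse-transcribed and analyzed by real-time PCR in quadruplicate. Quantification used ΔΔCT with 18S rRNA reference (LDH also checked), expressed as % of untreated control.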

[4] = test system: Plasmodium falciparum; assay: Upregulation of glutathione S-transferase mRNA level in Plasmodium falciparum 3D7 trophozoites at 126 nM after 12 hrs by RT-qPCR analysis relative to untreated control; assay type: functional, organism-based; method in brief: as §2
[5] = test system: Plasmodium falciparum; assay: Upregulation of glutathione synthetase mRNA level in Plasmodium falciparum 3D7 trophozoites at 126 nM after 15 hrs by RT-qPCR analysis relative to untreated control; assay type: functional; method in brief: as §2
[6] = test system: Plasmodium falciparum; assay: Downregulation of DNA-directed RNA polymerase 2 mRNA level in Plasmodium falciparum 3D7 trophozoites at 126 nM by RT-qPCR analysis relative to untreated control; assay type: functional; method in brief: as §1
[7] = test system: Plasmodium falciparum; assay: Downregulation of gamma-glutamylcysteine synthetase mRNA level in Plasmodium falciparum 3D7 trophozoites at 126 nM after 18 hrs by RT-qPCR analysis relative to untreated control; assay type: functional; method in brief: as §1
[8] = test system: A549; assay: Effect on glutathione peroxidase expression in human A549 cells assessed as transcript level at 24 nM after 24 hrs by RT-qPCR analysis relative to untreated control; assay type: functional; details: in the assay text read “24 µM” for “24 nM”
Method in brief: (§3)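 A549 cells are seeded at 2.5 × 10^5 per 25-cm2 well. At 40–45% confluence they are treated for 24 h with 166 or 662 μM, 158 or 315 μM, or 5 or 24 μM compound; controls receive <5% DMSO. Total RNA is DNase-treated and qRT-PCR is run in quadruplicate. Values are normalized to GAPDH and given as % of untreated control.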

[9] = test system: Plasmodium falciparum; assay: Upregulation of glutathione synthetase mRNA level in Plasmodium falciparum 3D7 trophozoites at 126 nM after 12 hrs by RT-qPCR analysis relative to untreated control; assay type: functional; method in brief: as §2
[10] = test system: Plasmodium berghei; assay: Antimalarial activity against Plasmodium berghei infected in mouse assessed as reduction in parasite load at 10 mg/kg for 4 days treated postinfection measured on day 9; assay type: functional; set-up: scale not given: the % may be the effect or the level left
Method in brief: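 Murine P. berghei model; compound given subcutaneously at 10 mg/kg for 4 days postinfection; parasitemia compared with untreated controls (n = 13 per group) on days 4, 7 and 9; significance by Fisher's exact test.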

[11] = test system: Plasmodium falciparum; assay: Upregulation of Heat shock protein mRNA level in Plasmodium falciparum 3D7 trophozoites at 126 nM by RT-qPCR analysis relative to untreated control; assay type: functional; method in brief: as §2
[12] = test system: Plasmodium falciparum; assay: Downregulation of thioredoxin peroxidase mRNA level in Plasmodium falciparum 3D7 trophozoites at 126 nM after 18 hrs by RT-qPCR analysis relative to untreated control; assay type: functional; method in brief: as §1
[13] = test system: A549; assay: Inhibition of glutathione peroxidase in human A549 cells assessed as enzyme activity at 662 µM after 24 hrs relative to untreated control; set-up: scale not given: the % may be the effect or the level left
[14] = test system: A549; assay: Effect on glutathione S-transferase expression in human A549 cells assessed as transcript level at 662 nM after 24 hrs by RT-qPCR analysis relative to untreated control; assay type: functional; details: in the assay text read “662 µM” for “662 nM”; method in brief: as §3
[15] = test system: A549; assay: Effect on glutathione peroxidase expression in human A549 cells assessed as transcript level at 662 nM after 24 hrs by RT-qPCR analysis relative to untreated control; assay type: functional; details: in the assay text read “662 µM” for “662 nM”; method in brief: as §3
[16] = test system: Plasmodium falciparum; assay: Antiplasmodial activity against chloroquine-resistant Plasmodium falciparum K1 in presence of premaquine; assay type: functional
[17] = test system: Plasmodium falciparum; assay: Antiplasmodial activity against chloroquine-resistant Plasmodium falciparum K1 in presence of chloroquine; assay type: functional
[18] = target: T1, Glutathione reductase, mitochondrial (Homo sapiens) (UniProt P00390); assay: Inhibition of glutathione reductase in human A549 cells assessed as enzyme activity at 166 µM after 24 hrs relative to untreated control; set-up: scale not given: the % may be the effect or the level left
T1 sequence (whole entry): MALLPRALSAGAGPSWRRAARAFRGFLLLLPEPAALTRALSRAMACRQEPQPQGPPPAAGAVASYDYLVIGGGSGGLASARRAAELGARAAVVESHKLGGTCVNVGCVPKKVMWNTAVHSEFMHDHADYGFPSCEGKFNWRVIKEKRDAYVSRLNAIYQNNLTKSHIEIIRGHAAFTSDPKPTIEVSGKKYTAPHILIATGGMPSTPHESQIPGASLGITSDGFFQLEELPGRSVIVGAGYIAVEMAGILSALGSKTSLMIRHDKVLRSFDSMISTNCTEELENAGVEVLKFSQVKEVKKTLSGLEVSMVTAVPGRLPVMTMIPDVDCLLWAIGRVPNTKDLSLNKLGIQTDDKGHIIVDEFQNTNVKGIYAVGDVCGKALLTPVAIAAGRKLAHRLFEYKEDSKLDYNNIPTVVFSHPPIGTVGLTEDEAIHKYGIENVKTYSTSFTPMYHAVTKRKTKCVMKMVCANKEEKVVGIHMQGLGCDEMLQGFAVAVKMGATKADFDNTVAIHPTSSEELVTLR

[19] = test system: Plasmodium falciparum; assay: Antiplasmodial activity against chloroquine-resistant Plasmodium falciparum K1 in presence of quinine; assay type: functional
[20] = test system: A549; assay: Effect on thioredoxin reductase expression in human A549 cells assessed as transcript level at 166 nM after 24 hrs by RT-qPCR analysis relative to untreated control; assay type: functional; details: in the assay text read “166 uM” for “166 nM”; method in brief: as §3
[21] = test system: Plasmodium falciparum; assay: Antiplasmodial activity against chloroquine-resistant Plasmodium falciparum K1 in presence of methylene blue; assay type: functional
[22] = test system: A549; assay: Effect on glutathione peroxidase expression in human A549 cells assessed as transcript level at 315 nM after 24 hrs by RT-qPCR analysis relative to untreated control; assay type: functional; details: in the assay text read “315 µM” for “315 nM”; method in brief: as §3
[23] = test system: A549; assay: Effect on glutathione S-transferase expression in human A549 cells assessed as transcript level at 158 nM after 24 hrs by RT-qPCR analysis relative to untreated control; assay type: functional; details: in the assay text read “158 µM” for “158 nM”; method in brief: as §3

O=c1oc2c(O)c(O)c(O)c3c(=O)oc4c(O)c(O)c(O)c1c4c23 [CORULEOELLAGIC ACID]
Activity [1]: 62%
Activity [2]: 42%
Activity [3]: 128%
Activity [4]: inactive
Activity [5]: 128%
Activity [6]: 42%
Activity [7]: 25%
Activity [8]: 71%
Activity [9]: 128%
Activity [10]: 50%
Activity [11]: 158%
Activity [12]: 19%

O=c1oc2c(O)c(O)cc3c(=O)oc4c(O)c(O)cc1c4c23 [ELLAGIC ACID]
Activity [13]: 125%
Activity [14]: 131%
Activity [15]: 150%
FIC50 [16]: 1
FIC50 [17]: 1
Activity [18]: 87%
FIC50 [19]: 1
Activity [20]: 115%
FIC50 [21]: 1

O=c1oc2c(O)c(O)c(O)c3c(=O)oc4c(O)c(O)cc1c4c23 [FLAVELLAGIC ACID]
Activity [22]: 77%
Activity [23]: 115%
